Screening results deposited in PubChem by several laboratories.
SR-BI HDL uptake: inhibitors of mouse SR-BI mediated HDL lipid uptake; ldlA[mSR-BI] CHO cells, DiI-HDL uptake fluorescence, 3 h; AID 488896; inhibition, % at 12.5 µM; Q61009; actives 0.96% (n = 320,000);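 active = mean replicate inhibition of at least 70% and a set share of replicates each scoring 70 or more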;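 also: 0% = median of neutral control wells and 100% = median of positive control wells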
Target sequence (Q61009 whole entry, looked up): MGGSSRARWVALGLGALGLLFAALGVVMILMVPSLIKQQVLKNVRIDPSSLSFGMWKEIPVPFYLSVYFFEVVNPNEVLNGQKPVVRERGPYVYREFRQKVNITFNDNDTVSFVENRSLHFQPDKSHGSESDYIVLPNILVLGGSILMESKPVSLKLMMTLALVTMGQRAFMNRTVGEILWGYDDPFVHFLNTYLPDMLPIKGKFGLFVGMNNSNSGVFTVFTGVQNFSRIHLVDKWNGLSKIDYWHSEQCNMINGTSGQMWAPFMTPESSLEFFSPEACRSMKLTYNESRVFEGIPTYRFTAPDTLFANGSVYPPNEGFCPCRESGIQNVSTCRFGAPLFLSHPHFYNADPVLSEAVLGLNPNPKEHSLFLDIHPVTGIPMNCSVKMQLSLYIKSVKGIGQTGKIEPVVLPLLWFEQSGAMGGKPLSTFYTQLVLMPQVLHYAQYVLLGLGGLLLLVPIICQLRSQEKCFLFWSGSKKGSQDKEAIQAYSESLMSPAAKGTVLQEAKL
CaV13 ICDI inh: Disruptors of the CACNA1D IQ motif to Ca2+-dependent inactivation inhibitor domain association, primary screening, Förster resonance energy transfer in intact living …; HEK cells, CFP/YFP FRET ICDI-IQ, plate reader, 10 min; percent FRET-ratio fall versus neutral wells; inhibition, % at 12.3 µM; AID 743397; actives 0.098% (n = 340,000);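 active = mean replicate inhibition of at least 30% and at least 1% of replicates passing that level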;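 also: 0% = median of the neutral control wells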
V-ATPase pH: regulators of yeast V-ATPase proton transport; response, % at 10 µM; S. cerevisiae, pHLuorin cytosolic pH fluorescence; AID 504577; actives 0.37% (n = 350,000); in the data active = response mostly above about 7.3%, no sharp cut-off; inactive = mostly below about 5.4%; also: actives read high
SR-BI uptake up: activators of SR-BI mediated HDL lipid uptake | actives 0.096% (n = 320,000) | CHO ldlA[mSR-BI] cells, DiI-HDL uptake fluorescence, 3 h; 100 = double the neutral-control signal | activation, % at 12.5 µM;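 active = mean replicate activation of at least 60% and every replicate at or above 60%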;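 also: 0% = median plate neutral-control signal and 100% = twice that signal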
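system = CHO ldlA[mSR-BI] cells, LDL receptor-null, SR-BI overexpressing | medium = Ham's F12 with 0.5% BSA, HEPES 25 mM, pH 7.4 | probe or stimulus = DiI-HDL 10 µg/mL | compound dosing = single-point compound dose | incubation = compound exposure 3 h, 37 °C | technique = DiI fluorescence, bottom read | read-out = cell-associated DiI fluorescence as measure of HDL uptake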
NTR1 ag: NTR1 (human) agonism; AID 493036; activation, % at 20 µM; NTR1-U2OS beta-arrestin-GFP spot imaging, agonist mode; actives 0.17% (n = 330,000);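 active = activation at or above 40% of the spot to cytoplasm intensity ratio, with at least 20 cells analyzed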;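 also: 0% = DMSO without peptide and 100% = 100 nM NTR1 peptide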
Vif inh: inhibitors of HIV Vif; HEK293T cells, Vif self-association by quenched fluorescence, imaging, 24 h; inhibition, % at 7.49 µM; actives 0.35% (n = 340,000); AID 602346; in the data active = inhibition above about 50%, passing the limit was not always enough
NTR1 ag conf: NTR1 (human) agonism, confirmed. shares compounds with NTR1 ag. NTR1-U2OS beta-arrestin-GFP translocation imaging. activation, % at 20 µM. actives 38% (n = 480);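 active = mean activation at 20 µM of at least 40%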;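 also: 0% = DMSO without peptide and 100% = 100 nM NTR1 peptide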
Active calls of the source: *; ? = inconclusive; nt = no result given. An excerpt weighted towards active compounds, which were near 1.7% of everything screened.

SMILES	SR-BI HDL uptake	CaV13 ICDI inh	V-ATPase pH	SR-BI uptake up	NTR1 ag	Vif inh	NTR1 ag conf
CN(C)/C=C/C(=O)c1ccc(C(F)(F)F)cc1F	-24	-1	-1	24	3	10	nt
COc1ccc(/C=C/C(=O)c2ccc(C)c([N+](=O)[O-])c2)cc1O	nt	-3	0	nt	43*	-3	25
Cc1ccc(OCCN2CCN(c3nc(NCc4ccco4)c4ccccc4n3)CC2)cc1	29	-7	0	-29	50*	-6	32
Cc1cc(C)n(-c2nc(N(c3ccccc3)c3ccccc3)nc(-n3nc(C)cc3C)n2)n1	-48	nt	-2	48	84*	4	75*
CC(C)(C)OC(=O)NCCCCCNC(=O)c1[nH]cnc1C(=O)N[C@@H](Cc1ccccc1)C(=O)OC(C)(C)C	-14	nt	-10	14	47*	nt	23
COc1ccc(C(C(=O)NC2CCCC2)N(C(=O)c2snc(C(N)=O)c2N)c2ccccc2OC)cc1OC (stereo not given)	-14	-3	-1	14	61*	-10	2
C[C@@H](NC(=O)c1[nH]cnc1C(=O)Nc1cccc(Cl)c1)c1ccccc1	-14	-4	2	14	45*	-6	22
CC(C)c1ccc(Nc2nnc(SC3CCOC3=O)s2)cc1 (stereo not given)	1	-5	8	-1	52*	-9	76*
O=C(O)C1=CC[C@@H](c2ccc(Cl)cc2)N(S(=O)(=O)c2ccc(Cl)cc2)[C@H]1c1ccccc1	-11	-4	1	11	40*	13	4
CCC(C)N(C(=O)COC(=O)c1ccc(N)c([N+](=O)[O-])c1)C1CCS(=O)(=O)C1 (stereo not given)	nt	-10	-2	nt	nt	-3	nt
O=C1C=C(c2cc3ccccc3s2)C[C@@H](c2ccc(Cl)cc2)C1	11	-11	3	-11	3	-2	nt
CCOc1ccc(S(=O)(=O)NC2=NCCCCC2)cc1	-15	-2	-6	15	-3	?	nt
Cc1ccc(S(=O)(=O)N(CCCO)CC(O)CON=C2c3ccccc3-c3ccccc32)cc1 (stereo not given)	14	-5	0	-14	47*	3	22
COc1cccc(-c2nc(NC3CCCC3)c3ccccc3n2)c1O	83*	-3	-2	-83	60*	-11	8
Cc1ccc(-c2csc3ncnc(Sc4nnc(CN5CCCCCC5=O)o4)c23)cc1	27	-3	1	-27	49*	24	56*
O=C(Nc1ccc(Cl)c(C(=O)N2CCOCC2)c1)c1ccccc1	26	-7	0	-26	-2	4	nt
Cc1ccc(N2CCN(C(=O)C3CCCN(c4ncnc5c4nc4n5CCCCC4)C3)CC2)c(C)c1 (stereo not given)	16	-3	-3	-16	73*	0	29
O=C(Nc1nnc(COc2ccc(Cl)cc2)s1)c1ccc([N+](=O)[O-])cc1	4	-1	-3	-4	-1	0	nt
COC1=CC(C)C2CC3OC(O)CC4C(C)=C(OC)C(=O)C(C2(C)C1=O)C34C (stereo not given)	nt	nt	nt	nt	nt	-2	nt
COc1ccc(N(CC(=O)NCc2cccs2)S(=O)(=O)c2ccc(C(C)=O)cc2)cc1	nt	-6	0	nt	nt	0	nt
C[C@H](NC(=O)c1[nH]cnc1C(=O)Nc1cccc(Cl)c1)c1ccccc1	-21	-17	-2	21	52*	-5	46*
CC(C)C[C@H]1CN=C(Nc2ccccc2)N1CC1CCC(C(C)(C)C)CC1 (stereo not given in full)	-7	nt	3	7	42*	0	57*
O=C1ON=C(c2ccc(Cl)cc2)/C1=C/c1ccc(O)cc1	-10	-7	nt	10	66*	1	98*
O=C(O)CCCNC(=O)Cc1ccccc1	nt	-2	13	nt	1	-4	nt
